Laboratory results taken from ChEMBL document CHEMBL1134284, “The biological effects of structural variation at the meta position of the aromatic rings and at the end of the alkenyl chain in the alkenyldiarylmethane series of non-nucleoside reverse transcriptase inhibitors” (J Med Chem, 2001).

Key:
[1] = system: Human immunodeficiency virus type 1 (RF/HAT ISOLATE); experiment: Inhibitory concentration for cytopathicity of HIV-1RF in CEM-SS cells; format: functional, organism-based; details: Human immunodeficiency virus 1, RF
Outline: (§1)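 CEM-SS cells kept in RPMI 1640 with 10% heat-inactivated FBS, 2 mM glutamine, penicillin/streptomycin. Microtiter assay with cytopathic HIV-1 RF, or mock infection for toxicity. Viability read by MTS/phenazine ethosulfate reduction (absorbance 490 nm) 6 days after infection. […] Triplicate.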

[2] = Antiviral activity against ROJO virus strain in PBLs (peripheral blood lymphocytes); format: functional, cell-based; details: Homo sapiens
Outline: (§2)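 PBMCs isolated from hepatitis- and HIV-seronegative donors by Ficoll-Hypaque gradient and stimulated 3 days with phytohemagglutinin/IL-2. Infected with pediatric low-passage clinical isolates or NIAID subtype isolates, in RPMI 1640 with 10% FBS, 2 mM glutamine, penicillin/streptomycin. Replication read as supernatant reverse transcriptase activity. […] Run in triplicate, with AZT as positive control.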

[3] = Antiviral activity against subtype isolate D strain in PBLs (peripheral blood lymphocytes); format: functional, cell-based; details: Homo sapiens; outline: as §2
[4] = Antiviral activity against subtype isolate C strain in PBLs (peripheral blood lymphocytes); format: functional, cell-based; details: Homo sapiens; outline: as §2
[5] = system: CCRF-CEM; experiment: Antiviral activity against site directed resistant isolate HIV-1 Y188C in CEM cells; format: functional, cell-based, Homo sapiens
Outline: (§3)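 CEM-SS cells in RPMI 1640 with 10% heat-inactivated FBS were infected with NL4-3 molecular clones carrying site-directed RT mutations. Cytoprotection from virus-induced syncytial killing was read by MTS/phenazine ethosulfate reduction (A490) 6 days after infection. […] Triplicate, variation of mean about 10%.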

[6] = Antiviral activity against multi drug resistant MDR 769 strain in PBLs (peripheral blood lymphocytes); format: functional, cell-based; details: Homo sapiens
Outline: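 PBMC from hepatitis- and HIV-seronegative donors isolated by Ficoll-Hypaque gradient and stimulated 3 days with phytohemagglutinin/IL-2 before infection. Medium RPMI 1640 with 10% FBS, 2 mM glutamine, penicillin/streptomycin. Replication read as supernatant reverse transcriptase activity. […] Run in triplicate, SD within triplicate under 10%; AZT positive control.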

[7] = Antiviral activity against WEJO virus strain in PBLs (peripheral blood lymphocytes); format: functional, cell-based; details: Homo sapiens; outline: as §2
[8] = system: CCRF-CEM; experiment: Antiviral activity against site directed 4X AZT resistant isolate HIV-1 in CEM cells; format: functional, cell-based, Homo sapiens; details: Homo sapiens, CCRF-CEM
[9] = system: CCRF-CEM; experiment: Antiviral activity against site directed 4X AZT resistant isolate HIV-1 L100I in CEM cells; format: functional, cell-based, Homo sapiens
Outline: (§4)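 CEM-SS cells infected with low-cytopathicity site-directed RT-mutant NL4-3 clones (A98G, L74V, 4XAZT = D67N/K70R/T215Y/K219Q, 4XAZT/L100I). Replication was quantified by p24 ELISA rather than cytoprotection. […] Triplicate, variation of mean about 10%.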

[10] = system: CCRF-CEM; experiment: Antiviral activity against site directed resistant isolate HIV-1 V179D in CEM cells; format: functional, cell-based, Homo sapiens; outline: as §3
[11] = system: CCRF-CEM; experiment: Antiviral activity against site directed resistant isolate HIV-1 L74V in CEM cells; format: functional, cell-based, Homo sapiens; outline: as §4
[12] = Antiviral activity against subtype isolate O strain in PBLs (peripheral blood lymphocytes); format: functional, cell-based, Homo sapiens; outline: as §2
[13] = system: CCRF-CEM; experiment: Antiviral activity against site directed resistant isolate HIV-1 L100I in CEM cells; format: functional, cell-based, Homo sapiens; outline: as §3
[14] = Antiviral activity against subtype isolate A strain in PBLs (peripheral blood lymphocytes); format: functional, cell-based; details: Homo sapiens; outline: as §2
[15] = Antiviral activity against subtype isolate B strain in PBLs (peripheral blood lymphocytes); format: functional, cell-based, Homo sapiens; outline: as §2
[16] = system: CCRF-CEM; experiment: Antiviral activity against site directed resistant isolate HIV-1 K101E in CEM cells; format: functional, cell-based, Homo sapiens
[17] = Antiviral activity against TEKI virus strain in PBLs (peripheral blood lymphocytes); format: functional, cell-based; details: Homo sapiens; outline: as §2
[18] = Antiviral activity against SLKA virus strain in PBLs (peripheral blood lymphocytes); format: functional, cell-based; details: Homo sapiens; outline: as §2
[19] = Antiviral activity against subtype isolate G strain in PBLs (peripheral blood lymphocytes); format: functional, cell-based; details: Homo sapiens; outline: as §2
[20] = system: CCRF-CEM; experiment: Antiviral activity against site directed resistant isolate HIV-1 Y181C in CEM cells; format: functional, cell-based, Homo sapiens; outline: as §3
[21] = system: CCRF-CEM; experiment: Antiviral activity against site directed wild-type enzyme isolate HIV-1 NL4-3WT in CEM cells; format: functional, cell-based; details: Homo sapiens
Outline: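 Wild-type NL4-3 in CEM-SS cells, measured both by MTS cytoprotection 6 days after infection and by p24 ELISA. The IC50 is the mean of the two methods' values.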

[22] = system: CCRF-CEM; experiment: Antiviral activity against site directed resistant isolate HIV-1 K103N in CEM cells; format: functional, cell-based, Homo sapiens; outline: as §3
[23] = system: CEM-SS; experiment: Concentration required for cytotoxicity against mock infected CEM-SS cells; format: functional; details: Homo sapiens; outline: as §1
[24] = system: CCRF-CEM; experiment: Antiviral activity against site directed resistant isolate HIV-1 V106A in CEM cells; format: functional, cell-based, Homo sapiens; outline: as §3
[25] = Antiviral activity against Ba-L monocyte tropic isolate strain in monocyte; format: functional; details: Homo sapiens
Outline: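 Monocytes isolated from hepatitis- and HIV-seronegative donors by Ficoll-Hypaque gradient, cultured 6 days into macrophages, then infected with Ba-L. Medium RPMI 1640 with 10% FBS, 2 mM glutamine, penicillin/streptomycin. Replication read as p24 antigen by ELISA 6 days postinfection. […] Run in triplicate, with AZT as positive control.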

[26] = Antiviral activity against subtype isolate F strain in PBLs (peripheral blood lymphocytes); format: functional, cell-based, Homo sapiens; outline: as §2
[27] = system: CCRF-CEM; experiment: Antiviral activity against site directed resistant isolates in HIV-1 A98G CEM cells; format: functional, cell-based, Homo sapiens; outline: as §4
[28] = Antiviral activity against subtype isolate E strain in PBLs (peripheral blood lymphocytes); format: functional, cell-based; details: Homo sapiens
[29] = Ratio of CC50/EC50 was determined; format: cell-based; details: human, CEM-SS cells; read-out: TI
Outline: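 HIV-1 RF–infected CEM-SS cells (RPMI 1640, 10% heat-inactivated FBS, 2 mM glutamine, penicillin/streptomycin), plus mock-infected CEM-SS in parallel. Cell killing and viability were read by MTS/phenazine ethosulfate reduction at 490 nm 6 days after infection. […] Index = CC50 ÷ EC50. Triplicate tests.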

Row | Compound | EC50 [1] [nM] | IC50 [2] [nM] | IC50 [3] [nM] | IC50 [4] [nM] | IC50 [5] [µM] | IC50 [6] [µM] | IC50 [7] [nM] | IC50 [8] [nM] | IC50 [9] [nM] | IC50 [10] [nM] | IC50 [11] [nM] | IC50 [13] [nM] | IC50 [14] [nM] | IC50 [16] [nM] | IC50 [17] [nM] | IC50 [18] [nM] | IC50 [20] [µM] | IC50 [21] [nM] | IC50 [22] [nM] | IC50 [24] [µM] | also measured
1 | COC(=O)CCCC=C(c1cc(Cl)c(OC)c(C(=O)OC)c1)c1cc(Cl)c(OC)c(C(=O)OC)c1 | 13 | 750 | 180 | 410 | 3.3 | 16.9 | 600 | 75 | 490 | 1300 | 469 | 408 | 100 | 366 | 800 | 1300 | > 20 | 850 | 600 | > 20 | IC50 [12]: 12 µM; IC50 [15]: 12.7 µM; IC50 [19]: 600 nM; CC50 [23]: 31.6 µM; IC50 [25]: 5.4 µM; IC50 ([26]; Homo sapiens): 1300 nM
2 | COC(=O)CCCC=C(c1cc(Br)c(OC)c(C(=O)OC)c1)c1cc(Br)c(OC)c(C(=O)OC)c1 | 1.3 | 540 | 180 | 310 | 2 | 48.8 | 400 | 32 | 320 | 1300 | 284 | 84 | 200 | 594 | 900 | 1000 | 8.3 | 400 | 350 | 9.84 | IC50 [27]: 460 nM; IC50 [28]: 200 nM; selectivity ratio [29]: 10000; IC50 ([12]; Homo sapiens): 16 µM; IC50 ([15]; Homo sapiens): 5.4 µM; IC50 [19]: 300 nM; CC50 [23]: 13 µM; IC50 [25]: 3.6 µM; IC50 [26]: 1900 nM
3 | Cc1ccnc2c1NC(=O)c1cccnc1N2C1CC1 [NEVIRAPINE] | – | – | – | – | 8.3 | – | – | 8 | 207 | 70 | 61 | 180 | – | 5 | – | – | 8.27 | 29 | 1440 | 1.88 | IC50 [27]: 222 nM
